# Reference: ChEMBL document CHEMBL1926598, “Synthesis, anti-inflammatory activity and ulcerogenic liability of novel nitric oxide donating/chalcone hybrids” (Bioorg Med Chem, 2012)
# What was measured:
# [1] = tested on: Rattus norvegicus; experiment: Antiinflammatory activity in albino rat assessed as inhibition of carrageenan-induced paw edema at 100 mg/kg, po administered 30 mins prior to challenge measured after 3 hrs relative to untreated control; type: functional
# Procedure, shortened: (§1)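 Adult male albino rats (120–140 g), groups of four, fasted 24 h with water allowed. Test compound suspended in 0.5% w/v CMC in water, given orally at 100 mg/kg; controls received CMC alone. After 30 min, 0.1 mL of 1% carrageenan in saline injected subplantar into right hind paw, saline into left. Paw thickness measured by caliper; % inhibition = [(VR−VL)control − (VR−VL)treated]/(VR−VL)control ×100; one-way ANOVA versus control.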
# [2] = tested on: Rattus norvegicus; experiment: Gastric toxicity in albino rat assessed as loss of mucosal membrane at the area of ulceration at 100 mg/kg, po after 5 hrs by hematoxylin and eosin staining; type: organism-based; design: dose 100 mg/kg, route oral; conditions: in vivo
# Procedure, shortened: (§2)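 Stomach sections from control and treated rats were dewaxed and hydrated through graded alcohols. They were stained with haematoxylin 5–7 min, differentiated 5–10 s in 1% HCl in 70% alcohol, then stained with 1% eosin for 10 min. Mucosa of the fundic stomach was examined by light microscopy.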
# [3] = tested on: Rattus norvegicus; experiment: Antiinflammatory activity in albino rat assessed as inhibition of carrageenan-induced paw edema at 100 mg/kg, po administered 30 mins prior to challenge measured after 2 hrs relative to untreated control; type: functional; procedure, shortened: as §1
# [4] = tested on: Rattus norvegicus; experiment: Antiinflammatory activity in albino rat assessed as inhibition of carrageenan-induced paw edema at 100 mg/kg, po administered 30 mins prior to challenge measured after 1 hr relative to untreated control; type: functional; procedure, shortened: as §1
# [5] = tested on: Rattus norvegicus; experiment: Gastric toxicity in albino rat assessed as ulcer index at 100 mg/kg, po after 5 hrs; type: organism-based; design: dose 100 mg/kg, route oral; conditions: in vivo
# Procedure, shortened: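 Rats dosed orally at 100 mg/kg in 0.5% CMC (n = 4). Stomach lesions counted and graded by area: level I <1 mm², II 1–3 mm², III >3 mm². Ulcer index = 1×(level I count) + 2×(level II) + 3×(level III). Mean ± SEM; one-way ANOVA versus control.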
# [6] = tested on: Rattus norvegicus; experiment: Antiinflammatory activity in albino rat assessed as inhibition of carrageenan-induced paw edema at 100 mg/kg, po administered 30 mins prior to challenge measured after 4 hrs relative to untreated control; type: functional; procedure, shortened: as §1
# [7] = tested on: Rattus norvegicus; experiment: Antiinflammatory activity in albino rat assessed as inhibition of carrageenan-induced paw edema at 100 mg/kg, po administered 30 mins prior to challenge measured after 5 hrs relative to untreated control; type: functional; procedure, shortened: as §1
# [8] = tested on: Rattus norvegicus; experiment: Gastric toxicity in albino rat assessed as loss of glandular structure morphology at 100 mg/kg, po after 5 hrs by hematoxylin and eosin staining; type: organism-based; design: dose 100 mg/kg, route oral; conditions: in vivo; procedure, shortened: as §2
# [9] = tested on: Rattus norvegicus; experiment: Gastric toxicity in albino rat assessed as change in gastric mucosa structure at 100 mg/kg, po after 5 hrs by hematoxylin and eosin staining; type: organism-based; design: dose 100 mg/kg, route oral; conditions: in vivo; procedure, shortened: as §2
# [10] = tested on: Rattus norvegicus; experiment: Gastric toxicity in albino rat assessed as capillary dilation in lamina propia below fundic gland at 100 mg/kg, po after 5 hrs by hematoxylin and eosin staining; type: organism-based; design: dose 100 mg/kg, route oral; conditions: in vivo; procedure, shortened: as §2
# [11] = tested on: Rattus norvegicus; experiment: Gastric toxicity in albino rat assessed as capillary inflammatory cells appearance at 100 mg/kg, po after 5 hrs by hematoxylin and eosin staining; type: organism-based; design: dose 100 mg/kg, route oral; conditions: in vivo; procedure, shortened: as §2
# [12] = tested on: Rattus norvegicus; experiment: Gastric toxicity in albino rat assessed as edema at 100 mg/kg, po after 5 hrs by hematoxylin and eosin staining; type: organism-based; design: dose 100 mg/kg, route oral; conditions: in vivo; procedure, shortened: as §2
smiles,measurement,setting,value
O=C(CBr)Nc1ccc(C(=O)/C=C/c2ccc(Cl)cc2)cc1,inhibition in vivo at 100 mg/kg,[1],59%
same,Activity,[2],Toxic
same,inhibition in vivo at 100 mg/kg,[3],52%
same,inhibition in vivo at 100 mg/kg,[4],44%
same,UI,[5],21.4
same,inhibition in vivo at 100 mg/kg,[6],59%
same,inhibition in vivo at 100 mg/kg,[7],54%
same,Activity,[8],Toxic
same,Activity,[9],Toxic
CC(=O)c1ccc(OCC(=O)Nc2ccc(C(=O)/C=C/c3ccc4c(c3)OCO4)cc2)cc1,inhibition in vivo at 100 mg/kg,[1],57%
same,inhibition in vivo at 100 mg/kg,[3],43%
same,inhibition in vivo at 100 mg/kg,[4],37%
same,UI,[5],11.2
same,inhibition in vivo at 100 mg/kg,[6],53%
same,Activity,[10],Toxic
same,Activity,[11],Toxic
same,inhibition in vivo at 100 mg/kg,[7],50%
same,Activity,[12],Toxic
